Reference: ChEMBL document CHEMBL1132724 (J Med Chem, 1999)

Tests used:
[1] = molecular target: T1, Mu-type opioid receptor (Rattus norvegicus, UniProt P33535); assay: Ability to displace [3H]DAMGO radioligand from Opioid receptor mu 1
How it was run: (§1)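 Rat brain membranes prepared daily, homogenized in ice-cold 10 mM Tris-HCl pH 7.0, centrifuged twice at 30000g. [3H]DAMGO 2.0 nM, 2 h at 25 °C in 50 mM Tris-HCl pH 7.4 with protease inhibitors. Nonspecific binding: 20 μM levallorphan. 10 drug concentrations, run twice. IC50 converted to Ki by Cheng-Prusoff.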

[2] = molecular target: Opioid receptors; mu & delta (Homo sapiens) (UniProt P41143+P35372); assay: Selectivity Ratio of Ki of Mu receptor/ Ki of Delta receptor; type: protein assay
Sequence of Opioid receptors; mu & delta (Homo sapiens) (P35372 whole entry, looked up): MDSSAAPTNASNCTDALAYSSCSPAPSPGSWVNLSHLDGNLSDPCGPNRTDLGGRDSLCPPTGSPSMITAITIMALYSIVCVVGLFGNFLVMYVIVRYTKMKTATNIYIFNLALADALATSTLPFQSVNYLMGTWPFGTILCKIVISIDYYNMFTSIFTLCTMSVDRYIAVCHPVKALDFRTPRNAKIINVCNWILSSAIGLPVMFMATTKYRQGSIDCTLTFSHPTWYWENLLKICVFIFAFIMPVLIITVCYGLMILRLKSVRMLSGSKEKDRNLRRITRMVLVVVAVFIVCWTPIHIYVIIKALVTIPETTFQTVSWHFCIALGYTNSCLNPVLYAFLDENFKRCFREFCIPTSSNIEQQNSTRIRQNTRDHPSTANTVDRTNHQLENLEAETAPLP
Sequence of Opioid receptors; mu & delta (Homo sapiens) (P41143 whole entry, looked up): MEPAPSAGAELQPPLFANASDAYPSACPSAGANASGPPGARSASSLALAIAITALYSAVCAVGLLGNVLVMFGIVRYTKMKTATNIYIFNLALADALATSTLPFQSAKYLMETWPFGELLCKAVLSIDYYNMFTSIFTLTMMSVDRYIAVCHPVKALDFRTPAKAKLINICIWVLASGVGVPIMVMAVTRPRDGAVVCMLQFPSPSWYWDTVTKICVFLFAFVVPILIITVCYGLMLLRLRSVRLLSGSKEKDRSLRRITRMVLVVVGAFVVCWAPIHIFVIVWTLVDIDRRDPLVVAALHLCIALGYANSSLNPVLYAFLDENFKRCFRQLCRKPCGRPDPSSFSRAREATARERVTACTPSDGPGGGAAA

[3] = molecular target: T2, Delta-type opioid receptor (Rattus norvegicus, UniProt P33533); assay: Ability to displace [3H]DADLE radioligand from Opioid receptor delta 1
T2 sequence (P33533 whole entry): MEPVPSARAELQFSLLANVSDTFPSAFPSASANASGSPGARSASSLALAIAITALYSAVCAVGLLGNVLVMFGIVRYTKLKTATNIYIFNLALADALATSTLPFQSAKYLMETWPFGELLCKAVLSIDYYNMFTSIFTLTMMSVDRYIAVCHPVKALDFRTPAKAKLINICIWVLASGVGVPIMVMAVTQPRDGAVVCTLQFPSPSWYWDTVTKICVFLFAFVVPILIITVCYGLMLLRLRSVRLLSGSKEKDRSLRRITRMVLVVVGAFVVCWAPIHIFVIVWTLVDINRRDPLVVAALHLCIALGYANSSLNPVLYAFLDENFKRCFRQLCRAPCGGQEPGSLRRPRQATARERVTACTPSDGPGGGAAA
How it was run: as §1, with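 “[3H]DADLE” for “[3H]DAMGO”, “with 100 mM choline chloride, 3 mM MnCl2, 100 nM DAMGO to block mu sites,” for “with”, “twice. Ki from” for “twice.”, “IC50” for “IC50 converted to Ki”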

[4] = molecular target: Opioid receptors; delta & kappa (Homo sapiens) (UniProt P41145+P41143); assay: Selectivity Ratio of Ki of Kappa receptor/ Ki of Delta receptor; type: protein assay
Sequence of Opioid receptors; delta & kappa (Homo sapiens) (P41143 whole entry, looked up): as the sequence (P41143 whole entry, looked up) above
Sequence of Opioid receptors; delta & kappa (Homo sapiens) (P41145 whole entry, looked up): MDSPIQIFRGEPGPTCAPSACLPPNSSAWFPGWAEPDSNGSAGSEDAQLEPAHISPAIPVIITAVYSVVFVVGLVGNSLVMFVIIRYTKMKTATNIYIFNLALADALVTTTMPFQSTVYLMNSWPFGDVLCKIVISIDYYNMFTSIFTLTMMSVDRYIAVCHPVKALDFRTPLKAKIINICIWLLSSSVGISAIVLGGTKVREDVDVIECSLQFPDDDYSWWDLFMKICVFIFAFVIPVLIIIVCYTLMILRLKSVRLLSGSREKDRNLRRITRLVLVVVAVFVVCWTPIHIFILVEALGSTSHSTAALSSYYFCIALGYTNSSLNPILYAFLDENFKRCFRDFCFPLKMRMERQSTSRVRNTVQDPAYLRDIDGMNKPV

[5] = molecular target: T3, Kappa-type opioid receptor (Cavia porcellus, UniProt P41144); assay: Ability to displace [3H]U-69593 radioligand from Opioid receptor kappa 1
T3 sequence (P41144 whole entry): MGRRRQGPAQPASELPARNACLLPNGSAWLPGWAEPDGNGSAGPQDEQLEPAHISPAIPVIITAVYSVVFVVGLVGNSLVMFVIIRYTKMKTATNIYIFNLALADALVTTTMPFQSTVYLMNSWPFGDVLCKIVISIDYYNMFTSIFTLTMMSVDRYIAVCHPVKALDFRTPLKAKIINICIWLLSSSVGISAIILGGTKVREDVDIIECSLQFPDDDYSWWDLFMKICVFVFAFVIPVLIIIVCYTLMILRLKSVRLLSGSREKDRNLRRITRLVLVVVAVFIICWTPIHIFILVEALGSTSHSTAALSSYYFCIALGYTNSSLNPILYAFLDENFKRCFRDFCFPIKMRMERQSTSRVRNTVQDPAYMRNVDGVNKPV
How it was run: (§2)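 Guinea pig brain membranes prepared daily, homogenized in ice-cold 10 mM Tris-HCl pH 7.0, centrifuged twice at 30000g. [3H]U69,593 2.0 nM, 2 h at 25 °C in 50 mM Tris-HCl pH 7.4 with 1 μg/mL captopril and protease inhibitors. Nonspecific binding: 1 μM U69,593. 10 drug concentrations, run twice. Ki from IC50 by Cheng-Prusoff.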

[6] = organism: Cavia porcellus; assay: (§3) Agonistic activity in Guinea Pig Ileum; type: functional, organism-based
How it was run: (§4)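 Electrically stimulated (0.1 Hz, 0.4-ms pulses, 2-ms for MVD) guinea pig ileum myenteric plexus strips (male Hartley) or vas deferens (male ICR mice) in 37 °C oxygenated Krebs (Mg-free for MVD). […] Tissues checked against an initial DPDPE or PL-017 curve. Mean of 2-4 tissues.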

[7] = organism: Mus musculus; assay: (§5) Agonistic activity in Mouse Vas Deferens; type: functional, organism-based; how it was run: as §4
[8] = organism: Cavia porcellus; assay: as §3; type: functional; how it was run: as §4
[9] = molecular target: T3, Kappa-type opioid receptor; assay: Ability to inhibit GTP-gamma-S binding to Opioid receptor kappa 1 of guinea pig caudate.
How it was run: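 Guinea pig caudate membranes (10 μg) incubated 4 h with 0.05-0.1 nM [35S]GTP-γ-S in Tris buffer pH 7.7 with NaCl, MgCl2, EDTA, DTT, 100 µM GDP, 0.1% BSA. κ agonist U69,593 (500 nM or 10 μM) antagonised by ≥10 antagonist concentrations.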

[10] = molecular target: Mu-type opioid receptor (Cavia porcellus, UniProt P97266); assay: Ability to inhibit GTP-gamma-S binding to Opioid receptor mu 1 of guinea pig caudate.
Sequence of Mu-type opioid receptor (Cavia porcellus, UniProt P97266) (P97266 whole entry): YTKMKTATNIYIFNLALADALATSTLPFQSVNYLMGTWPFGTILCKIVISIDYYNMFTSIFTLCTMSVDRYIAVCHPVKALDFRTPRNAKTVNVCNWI
How it was run: (§6)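 Antagonism of agonist-stimulated [35S]GTP-γ-S (0.05-0.1 nM) binding in guinea pig caudate membranes (10 μg). Buffer: 59 mM Tris pH 7.7, 100 mM NaCl, 1 mM EDTA, 1 mM DTT, 100 μM GDP, 0.1% BSA. Agonist 500 nM or 10 μM (DAMGO for mu, U69,593 for kappa), ≥10 antagonist concentrations, 4 h. Filtration and scintillation counting. Nonspecific binding: 10 μM GTP-γ-S. Triplicate, ≥3 experiments. Ki by curve fitting.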

[11] = organism: Mus musculus; assay: as §5; type: functional; how it was run: as §4
[12] = molecular target: T2, Delta-type opioid receptor; assay: Binding affinity towards Opioid receptor delta 1 by the displacement of [3H]DADLE radioligand in rat brain membranes; type: cell membranes
How it was run: as §1, with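 “[3H]DADLE” for “[3H]DAMGO”, “with 100 mM choline chloride, 3 mM MnCl2, 100 nM DAMGO to block mu sites,” for “with”, “twice. Ki from” for “twice.”, “IC50” for “IC50 converted to Ki”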

[13] = molecular target: T3, Kappa-type opioid receptor; assay: Binding affinity towards Opioid receptor kappa 1 by the displacement of [3H]U-69593 radioligand in guinea pig brain membranes; type: cell membranes, Membrane; how it was run: as §2
[14] = molecular target: T3, Kappa-type opioid receptor; assay: Ability to inhibit GTP-gamma-S binding to Opioid receptor kappa 1 of guinea pig caudate; how it was run: as §6
[15] = molecular target: T1, Mu-type opioid receptor; assay: Binding affinity towards Opioid receptor mu 1 by the displacement of [3H]DAMGO radioligand in rat brain membranes; type: cell membranes; how it was run: as §1

T1 sequence (P33535 whole entry): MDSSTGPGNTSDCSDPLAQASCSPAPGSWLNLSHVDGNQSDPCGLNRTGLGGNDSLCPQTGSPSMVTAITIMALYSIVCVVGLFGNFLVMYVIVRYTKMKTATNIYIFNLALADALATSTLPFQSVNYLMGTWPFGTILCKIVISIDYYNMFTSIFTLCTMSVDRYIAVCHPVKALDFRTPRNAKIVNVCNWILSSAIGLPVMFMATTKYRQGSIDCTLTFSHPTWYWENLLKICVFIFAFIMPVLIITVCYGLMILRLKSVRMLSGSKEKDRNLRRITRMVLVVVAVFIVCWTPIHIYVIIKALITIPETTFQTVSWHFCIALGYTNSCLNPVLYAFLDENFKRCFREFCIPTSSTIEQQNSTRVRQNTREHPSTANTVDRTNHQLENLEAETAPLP

Structure (SMILES) | Ki [1] [nM] | Selectivity ratio [2] | Ki [3] [nM] | Selectivity ratio [4] | Ki [5] [nM] | also measured
COc1ccc2c(c1O)[C@]13CCN(C)[C@H](C2)[C@@H]1Cc1c([nH]c2ccccc12)C3 | 2820 | 30 | 94 | 72 | > 6800 | 
CCN1CC[C@]23Cc4[nH]c5ccccc5c4C[C@H]2[C@H]1Cc1ccc(OC)c(O)c13 | 1350 | 3 | 515 | 7 | 3640 | 
CCN1CC[C@]23Cc4[nH]c5ccccc5c4C[C@@]2(O)[C@H]1Cc1ccc(OC)c(O)c13 | 797 |  | 684 | 8 | > 5300 | 
C=CCN1C[C@H](C)N([C@H](c2ccc(C(=O)N(CC)CC)cc2)c2cccc(OC)c2)C[C@H]1C [SNC-80] |  |  |  |  |  | IC50 [6]: 5460 nM; IC50 [7]: 2.73 nM
Oc1ccc2c3c1O[C@H]1c4[nH]c5ccccc5c4C[C@@]4(O)[C@@H](C2)N(CC2CC2)CC[C@]314 [NALTRINDOLE] |  |  | […] |  |  | Inhibition [8]: <20%; Ki [9]: 8.85 nM; Ki [10]: 3.2 nM; Inhibition [11]: <20%
COc1ccc2c(c1O)[C@]13CCN(C)[C@H](C2)[C@]1(O)Cc1c([nH]c2ccccc12)C3 | 2850 | 13 | 218 | 31 | > 6700 | 
COc1ccc2c(c1O)[C@]13CCN(CC4CC4)[C@H](C2)[C@@H]1Cc1c([nH]c2ccccc12)C3 |  |  |  |  |  | Ki [12]: 7 nM; IC50 [6]: 532 nM; Ki [10]: > 1250 nM; Ki [13]: 7920 nM; IC50 [7]: 188 nM; Ki [14]: > 1250 nM; Ki [15]: 13300 nM
COc1ccc2c(c1O)[C@]13CCN(CC4CC4)[C@H](C2)[C@]1(O)Cc1c([nH]c2ccccc12)C3 | 1850 | 85 | 21.8 | 145 | 3160 | 
